Source: ChEMBL document CHEMBL2311339, “Identification of GZD824 as an orally bioavailable inhibitor that targets phosphorylated and nonphosphorylated breakpoint cluster region-Abelson (Bcr-Abl) kinase and overcomes clinically acquired mutation-induced resistance against imatinib” (J Med Chem, 2013)
Activity calls are given as the source filed them. The rule behind the calls is not given here.

Assays:
[1] = molecular target: Tyrosine-protein kinase ABL1 (Homo sapiens, UniProt P00519); test: Inhibition of human recombinant wild type ABL1 expressed in insect cells after 30 mins by FRET assay; assay type: cell-based
[2] = molecular target: Platelet-derived growth factor receptor beta (Homo sapiens) (UniProt P09619); test: Binding affinity to PDGFRbeta (unknown origin) at 10 nM after 2 hrs by FRET assay
Chain of Platelet-derived growth factor receptor beta (Homo sapiens) (P09619 whole entry): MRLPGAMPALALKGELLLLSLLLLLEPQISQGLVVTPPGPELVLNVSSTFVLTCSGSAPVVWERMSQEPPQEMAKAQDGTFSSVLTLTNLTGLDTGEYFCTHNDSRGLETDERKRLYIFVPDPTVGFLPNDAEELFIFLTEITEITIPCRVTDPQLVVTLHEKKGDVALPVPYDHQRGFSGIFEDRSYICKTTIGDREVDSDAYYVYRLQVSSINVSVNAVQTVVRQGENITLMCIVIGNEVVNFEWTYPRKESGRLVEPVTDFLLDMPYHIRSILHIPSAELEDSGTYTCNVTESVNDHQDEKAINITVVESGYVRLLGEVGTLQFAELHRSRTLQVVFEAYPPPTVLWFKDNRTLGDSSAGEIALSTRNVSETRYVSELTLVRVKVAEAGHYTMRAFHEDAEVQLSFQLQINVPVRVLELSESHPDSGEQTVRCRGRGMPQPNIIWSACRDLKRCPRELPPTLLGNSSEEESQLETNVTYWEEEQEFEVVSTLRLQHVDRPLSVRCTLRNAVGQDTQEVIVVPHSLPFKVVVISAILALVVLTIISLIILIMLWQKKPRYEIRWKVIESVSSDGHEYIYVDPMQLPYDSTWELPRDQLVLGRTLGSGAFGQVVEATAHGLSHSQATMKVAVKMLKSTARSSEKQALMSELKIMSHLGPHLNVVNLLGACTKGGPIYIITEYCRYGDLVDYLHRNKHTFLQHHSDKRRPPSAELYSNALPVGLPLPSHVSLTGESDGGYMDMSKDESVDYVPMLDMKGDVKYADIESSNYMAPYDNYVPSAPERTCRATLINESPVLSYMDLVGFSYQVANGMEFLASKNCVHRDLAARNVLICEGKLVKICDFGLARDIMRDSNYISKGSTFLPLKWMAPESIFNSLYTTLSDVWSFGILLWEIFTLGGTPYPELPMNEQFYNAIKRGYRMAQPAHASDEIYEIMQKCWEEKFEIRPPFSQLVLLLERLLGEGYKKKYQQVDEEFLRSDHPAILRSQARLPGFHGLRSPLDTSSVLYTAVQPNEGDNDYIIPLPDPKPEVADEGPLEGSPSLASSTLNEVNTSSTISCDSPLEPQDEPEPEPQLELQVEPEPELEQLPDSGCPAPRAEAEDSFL

K562 [3] = test: Cytotoxicity against human K562 cells expressing BCR-ABL assessed as growth inhibition after 72 hrs by CCK-8 assay; assay type: functional, cell-based; conditions: K562, 72 h
Procedure, shortened: (§1)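 Log-phase human leukemia cells were seeded at about 3000 cells/well and treated 24 h later for 72 h. CCK-8 was then incubated with the cells for 3 h and read as OD450 − OD650. Viability was normalized to vehicle wells and cell-free blanks, and IC50 taken as the mean of three experiments.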

[4] = molecular target: Proto-oncogene tyrosine-protein kinase Src (Homo sapiens) (UniProt P12931); test: Binding affinity to SRC (unknown origin) at 10 nM after 2 hrs by FRET assay
Chain of Proto-oncogene tyrosine-protein kinase Src (Homo sapiens) (P12931 2-536 limits assumed): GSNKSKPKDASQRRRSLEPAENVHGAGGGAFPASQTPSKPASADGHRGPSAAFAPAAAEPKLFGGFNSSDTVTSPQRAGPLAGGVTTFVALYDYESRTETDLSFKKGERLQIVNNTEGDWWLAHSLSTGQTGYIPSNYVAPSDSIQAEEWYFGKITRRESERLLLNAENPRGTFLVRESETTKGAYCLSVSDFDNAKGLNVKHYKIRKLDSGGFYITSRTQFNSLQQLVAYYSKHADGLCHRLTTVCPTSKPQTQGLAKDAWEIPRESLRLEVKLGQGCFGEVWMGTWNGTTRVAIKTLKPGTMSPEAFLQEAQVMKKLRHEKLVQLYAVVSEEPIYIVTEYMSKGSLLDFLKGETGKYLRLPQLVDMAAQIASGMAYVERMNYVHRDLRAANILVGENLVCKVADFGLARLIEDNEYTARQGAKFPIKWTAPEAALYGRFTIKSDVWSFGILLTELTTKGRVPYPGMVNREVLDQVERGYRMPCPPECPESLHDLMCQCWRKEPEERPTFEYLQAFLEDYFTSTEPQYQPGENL

[5] = Apparent permeability from basolateral to apical side in human Caco2 cells by LC-MS/MS analysis; assay type: ADME, cell-based; conditions: Caco-2
[6] = Plasma concentration in rat after 24 hrs; assay type: ADME
Procedure, shortened: (§2)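 Bismesylate salt given to rats as a single iv dose of 5 mg/kg or a single oral dose of 25 mg/kg. Plasma drug levels were followed over time to derive the PK parameters. The 12 h and 24 h plasma levels come from the oral 25 mg/kg dose.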

[7] = Clearance in rat at 25 mg/kg, po; assay type: ADME, organism-based; parameters: dose 25 mg/kg, route oral; conditions: in vivo; procedure, shortened: as §2
[8] = molecular target: Tyrosine-protein kinase ABL1 (Homo sapiens, UniProt P00519, Q252H); assay type: cell-based
MOLT-4 = test: Cytotoxicity against human MOLT4 cells […] assessed as growth inhibition after 72 hrs by CCK-8 assay; assay type: functional, cell-based; conditions: MOLT-4, 72 h; procedure, shortened: as §1
[9] = molecular target: Tyrosine-protein kinase ABL1 (Homo sapiens, UniProt P00519, Y253F); test: Inhibition of human recombinant ABL1 Y253F mutant expressed in insect cells after 30 mins by FRET assay; assay type: cell-based
[10] = Cytotoxicity against mouse BA/F3 cells expressing BCR-ABL E255K mutant assessed as growth inhibition after 72 hrs by CCK-8 assay; conditions: BaF3, 72 h
[11] = molecular target: Voltage-gated inwardly rectifying potassium channel KCNH2 (Homo sapiens, UniProt Q12809); test: Inhibition of human ERG expressed in CHO cells at up to 30 uM after 2.5 hrs by Rb+ efflux assay; assay type: cell-based
Chain of Voltage-gated inwardly rectifying potassium channel KCNH2 (Q12809 whole entry): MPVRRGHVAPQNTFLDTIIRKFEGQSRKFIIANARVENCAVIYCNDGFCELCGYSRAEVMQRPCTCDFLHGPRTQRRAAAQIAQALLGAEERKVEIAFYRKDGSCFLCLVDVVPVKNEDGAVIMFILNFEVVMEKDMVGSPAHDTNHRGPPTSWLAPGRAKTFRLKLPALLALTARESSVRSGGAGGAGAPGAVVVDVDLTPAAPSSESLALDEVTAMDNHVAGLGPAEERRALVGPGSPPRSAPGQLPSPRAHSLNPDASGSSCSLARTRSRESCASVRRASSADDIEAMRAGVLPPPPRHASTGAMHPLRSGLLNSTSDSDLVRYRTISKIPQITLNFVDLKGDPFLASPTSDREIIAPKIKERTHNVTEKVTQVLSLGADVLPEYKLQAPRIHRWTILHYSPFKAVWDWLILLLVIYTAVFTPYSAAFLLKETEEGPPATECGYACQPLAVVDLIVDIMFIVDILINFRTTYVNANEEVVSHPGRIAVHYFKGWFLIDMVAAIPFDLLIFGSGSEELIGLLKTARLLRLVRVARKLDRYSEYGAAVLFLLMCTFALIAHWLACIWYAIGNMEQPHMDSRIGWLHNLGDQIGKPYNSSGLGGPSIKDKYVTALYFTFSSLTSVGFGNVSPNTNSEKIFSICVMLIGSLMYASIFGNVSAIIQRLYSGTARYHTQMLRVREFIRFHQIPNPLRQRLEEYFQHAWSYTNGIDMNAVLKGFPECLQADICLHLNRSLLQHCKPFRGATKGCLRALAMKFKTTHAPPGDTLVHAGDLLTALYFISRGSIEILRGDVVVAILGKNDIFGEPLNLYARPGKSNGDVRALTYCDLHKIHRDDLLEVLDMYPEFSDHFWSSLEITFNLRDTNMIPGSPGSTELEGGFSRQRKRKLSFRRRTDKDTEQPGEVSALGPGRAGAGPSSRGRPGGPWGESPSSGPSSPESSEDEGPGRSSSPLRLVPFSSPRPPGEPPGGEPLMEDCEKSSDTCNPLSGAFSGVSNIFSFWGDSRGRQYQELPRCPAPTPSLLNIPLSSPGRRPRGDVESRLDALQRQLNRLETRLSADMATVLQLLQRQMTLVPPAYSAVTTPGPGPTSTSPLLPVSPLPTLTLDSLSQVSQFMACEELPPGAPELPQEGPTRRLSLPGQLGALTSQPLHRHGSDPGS

[12] = Cytotoxicity against mouse BA/F3 cells expressing wild type BCR-ABL assessed as growth inhibition after 72 hrs by CCK-8 assay; conditions: BaF3, 72 h
cells = conditions: Mus musculus, BaF3, 72 h
[13] = molecular target: Tyrosine-protein kinase ABL1 (Homo sapiens, UniProt P00519, E255K); test: Binding affinity to phosphorylated ABL1 E255K mutant (unknown origin) after 1 hr
[14] = AUC (0 to t) in rat at 5 mg/kg, iv; assay type: ADME, organism-based; parameters: dose 5 mg/kg, route intravenous; conditions: plasma; procedure, shortened: as §2
[15] = Cytotoxicity against mouse BA/F3 cells expressing BCR-ABL L248V mutant assessed as growth inhibition after 72 hrs by CCK-8 assay; conditions: BaF3, 72 h
K562 [16] = test: Antitumor activity against human K562 cells xenografted in mouse assessed as decrease in tumor recurrence at 5 to 10 mg/kg, po qd for 20 days; assay type: functional, organism-based
KU812 = test: Antitumor activity against human KU812 cells xenografted in mouse assessed as induction of tumor regression at 1 mg/kg, po qd for 14 days; assay type: functional, organism-based; parameters: dose 1 mg/kg
Rattus norvegicus = test: Volume of distribution at steady state in rat at 25 mg/kg, po; assay type: ADME, organism-based; parameters: dose 25 mg/kg, route oral; conditions: in vivo
Procedure, shortened: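 Test compound given to rats as its bismesylate salt in a single dose, 5 mg/kg iv or 25 mg/kg by mouth. Plasma drug levels were monitored after dosing, and PK parameters including Vss were reported per route.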

[17] = molecular target: Tyrosine-protein kinase ABL1 (Homo sapiens, UniProt P00519, H396P); assay type: cell-based
BaF3 [18] = test: Antitumor activity against mouse BA/F3 cells expressing wild type BCR-ABL allografted in SCID mouse assessed as inhibition of tumor growth at 50 to 100 mg/kg/day, po qd for 14 days; assay type: functional, organism-based
Procedure, shortened: (§3)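 Ba/F3 cells stably expressing Bcr-Abl (wild type or mutant) were grown in RPMI 1640 with 10% FBS and no IL-3, then suspended in saline (2.5 × 10^7 cells/mL) and given as 0.2 mL s.c. in the right flank. Groups were randomised at 100−200 mm3. Once-daily oral gavage for 14 days in DMSO/Cremophor/ethanol/saline vehicle; reference imatinib 50 or 100 mg/kg/day. Volume L × W²/2 every 2 days; n = 10; t test versus vehicle.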

[19] = molecular target: Tyrosine-protein kinase ABL1 (Homo sapiens, UniProt P00519, G250E); assay type: cell-based
BaF3 [20] = test: Antitumor activity against mouse BA/F3 cells expressing BCR-ABL T315I mutant allografted in SCID mouse assessed as suppression of cell proliferation at 1 to 20 mg/kg/day, po qd for 10 days; assay type: functional, organism-based
K562 [21] = test: Cytotoxicity against imatinib-resistant human K562 cells expressing BCR-ABL Q252H mutant assessed as growth inhibition after 72 hrs by CCK-8 assay; assay type: functional, cell-based; conditions: K562, 72 h
Procedure, shortened: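 The K562 subline was made imatinib-resistant by 3 months of exposure to imatinib from 0.1 to 5 μM, followed by clonal selection and sequencing to confirm Q252H. Cells were seeded at about 3000 cells/well, treated 24 h later for 72 h, then given CCK-8 for 3 h. Read-out was OD450 − OD650 normalized to vehicle; IC50 is the mean of three experiments.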

[22] = molecular target: Platelet-derived growth factor receptor alpha (Homo sapiens) (UniProt P16234); test: Binding affinity to PDGFRalpha (unknown origin) at 10 nM after 2 hrs by FRET assay
Chain of Platelet-derived growth factor receptor alpha (Homo sapiens) (P16234 whole entry): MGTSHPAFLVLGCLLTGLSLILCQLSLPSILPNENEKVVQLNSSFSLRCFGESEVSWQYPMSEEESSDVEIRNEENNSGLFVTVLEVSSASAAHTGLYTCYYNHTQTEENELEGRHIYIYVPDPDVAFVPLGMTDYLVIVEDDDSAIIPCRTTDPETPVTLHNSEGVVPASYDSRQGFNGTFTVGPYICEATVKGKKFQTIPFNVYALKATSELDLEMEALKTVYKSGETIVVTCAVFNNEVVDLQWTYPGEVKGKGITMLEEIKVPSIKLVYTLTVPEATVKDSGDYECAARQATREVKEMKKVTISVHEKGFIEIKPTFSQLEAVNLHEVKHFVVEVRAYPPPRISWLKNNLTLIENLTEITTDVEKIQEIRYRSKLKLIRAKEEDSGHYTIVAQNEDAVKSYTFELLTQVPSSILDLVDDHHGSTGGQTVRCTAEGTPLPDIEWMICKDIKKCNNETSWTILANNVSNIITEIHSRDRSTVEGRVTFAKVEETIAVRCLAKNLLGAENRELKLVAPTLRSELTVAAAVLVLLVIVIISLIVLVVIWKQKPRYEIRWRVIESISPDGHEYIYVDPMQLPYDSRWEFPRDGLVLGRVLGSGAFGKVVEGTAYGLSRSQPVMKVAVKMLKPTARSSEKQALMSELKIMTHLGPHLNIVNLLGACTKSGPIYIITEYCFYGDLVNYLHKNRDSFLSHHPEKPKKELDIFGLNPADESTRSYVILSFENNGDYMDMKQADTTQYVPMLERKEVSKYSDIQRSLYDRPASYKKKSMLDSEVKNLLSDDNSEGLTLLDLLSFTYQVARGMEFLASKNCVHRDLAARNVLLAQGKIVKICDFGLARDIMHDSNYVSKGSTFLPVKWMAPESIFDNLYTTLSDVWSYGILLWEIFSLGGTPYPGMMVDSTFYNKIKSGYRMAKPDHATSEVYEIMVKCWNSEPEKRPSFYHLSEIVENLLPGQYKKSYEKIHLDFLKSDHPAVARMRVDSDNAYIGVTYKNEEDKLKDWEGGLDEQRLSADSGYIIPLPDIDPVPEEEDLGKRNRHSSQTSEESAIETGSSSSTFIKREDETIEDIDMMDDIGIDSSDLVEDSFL

[23] = Cytotoxicity against human KU812 cells expressing BCR-ABL assessed as growth inhibition after 72 hrs by CCK-8 assay; assay type: functional, cell-based; conditions: KU812, 72 h; procedure, shortened: as §1
[24] = Apparent permeability from apical to basolateral side in human Caco2 cells by LC-MS/MS analysis; assay type: ADME, cell-based; conditions: Caco-2
BaF3 [25] = test: Antitumor activity against mouse BA/F3 cells expressing wild type BCR-ABL allografted in SCID mouse assessed as inhibition of tumor growth at 1 mg/kg/day, po qd for 14 days; assay type: functional, organism-based; procedure, shortened: as §3
Mus musculus = test: Toxicity in human K562 cells xenografted mouse assessed as mortality; assay type: organism-based; conditions: in vivo
Procedure, shortened: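 K562 cells suspended in normal saline (2.5 × 10^7 cells/mL), 0.2 mL injected subcutaneously into the right flank. Mice were randomised once mean tumour volume reached 100−200 mm3. Oral gavage once daily for 14 days, in 1% DMSO/22.5% Cremophor/7.5% ethanol/69% saline. Tumour volume (L × W²/2) and body weight taken every 2 days; recurrence followed 20 days after dosing stopped. n = 10/group; unpaired t test versus vehicle.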

[26] = Cytotoxicity against mouse BA/F3 cells expressing BCR-ABL Y253H mutant assessed as growth inhibition after 72 hrs by CCK-8 assay; conditions: BaF3, 72 h

## Cc1ccc(C(=O)Nc2ccc(CN3CCN(C)CC3)c(C(F)(F)F)c2)cc1C#Cc1cnc2[nH]ncc2c1 [OLVEREMBATINIB]
[1]
  IC50: 0.34 nM
[2]
  Activity: inactive
K562 [3]
  IC50: 0.2 nM
[4]
  Activity: inactive
[5]
  Papp B→A: 0.28 ×10⁻⁶ cm/s
[6]
  concentration at 24 h: 169 nM
[7]
  CL/F: 60 mL/min/kg
[8]
  IC50: 0.15 nM
MOLT-4
  IC50: 26.3 nM
[9]
  IC50: 0.35 nM
[10]
  IC50: 3.5 nM
[11]
  inhibition (INH): Not Active
[12]
  IC50: 1 nM
cells
  IC50: 7.1 nM
[13]
  Kd: 0.28 nM
[14]
  AUC(0-t): 2740 ng·h/mL
[15]
  IC50: 7.3 nM
K562 [16]
  Activity: Active
KU812
  Activity: Active
Rattus norvegicus
  Vdss: 53.2 L/kg
[17]
  IC50: 0.35 nM
BaF3 [18]
  TGI: Dose-dependent effect
[19]
  IC50: 0.71 nM
BaF3 [20]
  Activity: Dose-dependent effect
K562 [21]
  IC50: 4.5 nM
[22]
  Activity: inactive
[23]
  IC50: 0.13 nM
[24]
  Papp A→B: 0.32 ×10⁻⁶ cm/s
BaF3 [25]
  TGI: Active
Mus musculus
  Activity: Non-toxic
[26]
  IC50: 3 nM
